Data on 4 compounds can be found in ChEMBL document CHEMBL3046448, “Design and syntheses of novel phthalazin-1(2H)-one derivatives as acetohydroxyacid synthase inhibitors” (J Agric Food Chem, 2006).

SMILES strings stand for the structures.

One test relates to Chenopodium album. The test is described as follows: Herbicidal activity against Chenopodium album assessed as growth inhibition at 150 g ai/ha applied as post-emergence treatment under green house conditions measured 15 days post compound treatment. The format is functional. The following applies: 360 h, read-out: GI. A digest of the protocol:
(§1)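 Post-emergence spray on pot-grown dicot weeds at the two-leaf stage in a greenhouse. Clay soil: pH 6.5, 1.6% organic matter, 37.3% clay, CEC 12.1 cmol/kg. Formulation: 100 g/L DMF/TW-80 emulsified concentrate, water-diluted to 150 g ai/ha. Untreated and DMF solvent controls. Visual inhibition rating at 15 days: ++ >80%, + 50-80%, − <50%.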
Regarding `COc1cc(OC)nc(Oc2cccc3c(C)nn(Cc4ccc(Br)cc4F)c(=O)c23)n1`, the inhibition of growth at 150 g/ha was less than 50%.
The same measure, in the same setting: the value for `COc1cc(OC)nc(Oc2cccc3c(C)nn(Cc4c(F)cccc4F)c(=O)c23)n1` was less than 50%; that for `COc1cc(OC)nc(Oc2cccc3c(C)nn(Cc4ccc(F)cc4F)c(=O)c23)n1` was less than 50%; that for `COc1cc(OC)nc(Oc2cccc3c(C)nn(Cc4cccc(F)c4)c(=O)c23)n1` was less than 50%.

A further test has as its system Amaranthus retroflexus. Kind of test: Herbicidal activity against Amaranthus retroflexus assessed as growth inhibition at 150 g ai/ha applied as pre-emergence treatment 24 hr after weeds seeds sowing under green house conditions measured 15 days post compound treatment. Format: functional. The following applies: read-out: GI. Put shortly:
(§2)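 Pre-emergence spray applied 24 h after sowing weeds in pots in a greenhouse. Clay soil: pH 6.5, 1.6% organic matter, 37.3% clay, CEC 12.1 cmol/kg. Formulation: 100 g/L emulsified concentrate (DMF solvent, TW-80 emulsifier) diluted with water to 150 g ai/ha. Untreated and DMF-treated controls. Growth inhibition judged visually at 15 days: ++ >80%, + 50-80%, − <50%.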
Regarding `COc1cc(OC)nc(Oc2cccc3c(C)nn(Cc4ccc(Br)cc4F)c(=O)c23)n1`, the inhibition of growth at 150 g/ha was less than 50%.
On the same count and under the same terms, the value for `COc1cc(OC)nc(Oc2cccc3c(C)nn(Cc4c(F)cccc4F)c(=O)c23)n1` was less than 50%.
Same read-out and setting: the value for `COc1cc(OC)nc(Oc2cccc3c(C)nn(Cc4ccc(F)cc4F)c(=O)c23)n1` was less than 50%.
Still for that read-out and setting: in the case of `COc1cc(OC)nc(Oc2cccc3c(C)nn(Cc4cccc(F)c4)c(=O)c23)n1` it was less than 50%.

The subject of another test is Brassica juncea. Kind of test: Herbicidal activity against Brassica juncea assessed as growth inhibition at 150 g ai/ha applied as post-emergence treatment under green house conditions measured 15 days post compound treatment. The format is functional. The following applies: 360 h, read-out: GI. A digest of the protocol:
as §1
As to `COc1cc(OC)nc(Oc2cccc3c(C)nn(Cc4ccc(Br)cc4F)c(=O)c23)n1`, the inhibition of growth at 150 g/ha is less than 50%.
Consider `COc1cc(OC)nc(Oc2cccc3c(C)nn(Cc4c(F)cccc4F)c(=O)c23)n1`, for which the inhibition of growth at 150 g/ha is less than 50%.
On the same count and under the same terms, in the case of `COc1cc(OC)nc(Oc2cccc3c(C)nn(Cc4ccc(F)cc4F)c(=O)c23)n1` it was 50%.
Same read-out and setting: in the case of `COc1cc(OC)nc(Oc2cccc3c(C)nn(Cc4cccc(F)c4)c(=O)c23)n1` it was less than 50%.

A further test concerns Setaria viridis. Kind of test: Herbicidal activity against Setaria viridis (green foxtail) assessed as growth inhibition at 150 g ai/ha applied as pre-emergence treatment 24 hr after weeds seeds sowing under green house conditions measured 15 days post compound treatment. The format is functional. Particulars: read-out: GI. A digest of the protocol:
as §2
For the compound `COc1cc(OC)nc(Oc2cccc3c(C)nn(Cc4ccc(Br)cc4F)c(=O)c23)n1`, the inhibition of growth at 150 g/ha is less than 50%.
On the same count and under the same terms, the value for `COc1cc(OC)nc(Oc2cccc3c(C)nn(Cc4c(F)cccc4F)c(=O)c23)n1` was less than 50%; that for `COc1cc(OC)nc(Oc2cccc3c(C)nn(Cc4ccc(F)cc4F)c(=O)c23)n1` was less than 50%.
Still for that read-out and setting: in the case of `COc1cc(OC)nc(Oc2cccc3c(C)nn(Cc4cccc(F)c4)c(=O)c23)n1` it was less than 50%.

A further test concerns Amaranthus retroflexus. Kind of test: Herbicidal activity against Amaranthus retroflexus assessed as growth inhibition at 150 g ai/ha applied as post-emergence treatment under green house conditions measured 15 days post compound treatment. Particulars: 360 h, read-out: GI. Format: functional. A digest of the protocol: as §1
As for `COc1cc(OC)nc(Oc2cccc3c(C)nn(Cc4ccc(Br)cc4F)c(=O)c23)n1`, the inhibition of growth at 150 g/ha was less than 50%.
Same read-out and setting: the value for `COc1cc(OC)nc(Oc2cccc3c(C)nn(Cc4c(F)cccc4F)c(=O)c23)n1` was less than 50%; that for `COc1cc(OC)nc(Oc2cccc3c(C)nn(Cc4ccc(F)cc4F)c(=O)c23)n1` was greater than 80%.
For `COc1cc(OC)nc(Oc2cccc3c(C)nn(Cc4cccc(F)c4)c(=O)c23)n1`, the inhibition of growth at 150 g/ha was less than 50%.

A further test deals with Echinochloa crus-galli. The test is described as follows: Herbicidal activity against Echinochloa crus-galli (barnyard grass) assessed as growth inhibition at 150 g ai/ha applied as pre-emergence treatment 24 hr after weeds seeds sowing under green house conditions measured 15 days post compound treatment. The format is functional. Particulars: read-out: GI. Put shortly: as §2
In the case of `COc1cc(OC)nc(Oc2cccc3c(C)nn(Cc4ccc(Br)cc4F)c(=O)c23)n1`, the inhibition of growth at 150 g/ha was less than 50%.
On to `COc1cc(OC)nc(Oc2cccc3c(C)nn(Cc4c(F)cccc4F)c(=O)c23)n1`, for which the inhibition of growth at 150 g/ha was less than 50%.
Take `COc1cc(OC)nc(Oc2cccc3c(C)nn(Cc4ccc(F)cc4F)c(=O)c23)n1`: the inhibition of growth at 150 g/ha is less than 50%.
Still for that read-out and setting: the value for `COc1cc(OC)nc(Oc2cccc3c(C)nn(Cc4cccc(F)c4)c(=O)c23)n1` was less than 50%.

In a further test the test system is Brassica juncea. The test is described as follows: Herbicidal activity against Brassica juncea assessed as growth inhibition at 150 g ai/ha applied as pre-emergence treatment 24 hr after weeds seeds sowing under green house conditions measured 15 days post compound treatment. The format is functional. The following applies: read-out: GI. A digest of the protocol: as §2
For the compound `COc1cc(OC)nc(Oc2cccc3c(C)nn(Cc4ccc(Br)cc4F)c(=O)c23)n1`, the inhibition of growth at 150 g/ha is less than 50%.
For the compound `COc1cc(OC)nc(Oc2cccc3c(C)nn(Cc4c(F)cccc4F)c(=O)c23)n1`, the inhibition of growth at 150 g/ha was less than 50%.
The same measure, in the same setting: the value for `COc1cc(OC)nc(Oc2cccc3c(C)nn(Cc4ccc(F)cc4F)c(=O)c23)n1` was less than 50%; that for `COc1cc(OC)nc(Oc2cccc3c(C)nn(Cc4cccc(F)c4)c(=O)c23)n1` was less than 50%.

For a further test, the target named is T1, Acetolactate synthase, chloroplastic (Arabidopsis thaliana, UniProt P17597).
T1 sequence (P17597 whole entry): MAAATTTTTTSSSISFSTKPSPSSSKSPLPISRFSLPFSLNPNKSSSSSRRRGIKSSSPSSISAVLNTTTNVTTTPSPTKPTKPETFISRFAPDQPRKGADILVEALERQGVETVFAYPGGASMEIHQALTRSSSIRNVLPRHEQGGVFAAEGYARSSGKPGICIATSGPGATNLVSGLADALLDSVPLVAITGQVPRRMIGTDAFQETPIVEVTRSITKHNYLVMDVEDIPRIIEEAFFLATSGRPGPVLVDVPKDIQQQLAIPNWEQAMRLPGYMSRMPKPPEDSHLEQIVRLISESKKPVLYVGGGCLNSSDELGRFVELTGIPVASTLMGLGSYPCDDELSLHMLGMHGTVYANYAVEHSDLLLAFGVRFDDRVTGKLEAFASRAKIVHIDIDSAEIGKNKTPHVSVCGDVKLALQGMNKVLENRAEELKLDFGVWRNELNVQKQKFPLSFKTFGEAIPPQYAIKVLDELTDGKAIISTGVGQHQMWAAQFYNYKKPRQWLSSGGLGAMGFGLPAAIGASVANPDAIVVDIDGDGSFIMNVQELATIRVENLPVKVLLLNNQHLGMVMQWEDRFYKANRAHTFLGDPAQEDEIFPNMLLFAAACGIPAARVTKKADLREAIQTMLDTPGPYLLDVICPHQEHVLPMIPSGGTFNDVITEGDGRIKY
The test is described as follows: Inhibition of wild type Arabidopsis thaliana acetohydroxyacid synthase.
Conditions: not given
The Ki is the dissociation constant of the complex between target and ligand, obtained from inhibition or displacement. Read a low Ki as tighter binding. The compound `COc1cc(OC)nc(Oc2cccc3c(C)nn(Cc4ccc(Br)cc4F)c(=O)c23)n1` came in with a Ki of 420 µM.
Regarding `COc1cc(OC)nc(Oc2cccc3c(C)nn(Cc4c(F)cccc4F)c(=O)c23)n1`, the Ki is 634 µM. This Ki is about 1.5-fold higher than that of the compound before.
Turning to `COc1cc(OC)nc(Oc2cccc3c(C)nn(Cc4ccc(F)cc4F)c(=O)c23)n1`, the Ki stood at 1040 µM.
On the same count and under the same terms, in the case of `COc1cc(OC)nc(Oc2cccc3c(C)nn(Cc4cccc(F)c4)c(=O)c23)n1` it was 1400 µM.

The next test relates to Digitaria sanguinalis. The test is described as follows: Herbicidal activity against Digitaria sanguinalis (hairy crabgrass) assessed as growth inhibition at 150 g ai/ha applied as post-emergence treatment under green house conditions measured 15 days post compound treatment. Format: functional. Particulars: 360 h, read-out: GI. A digest of the protocol: (§3)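 Monocot weeds grown in pots in a greenhouse and sprayed post-emergence at the one-leaf stage. Clay soil: pH 6.5, 1.6% organic matter, 37.3% clay, CEC 12.1 cmol/kg. Formulation: 100 g/L emulsified concentrate (DMF, TW-80) diluted with water to 150 g ai/ha. Untreated and DMF controls included. Growth inhibition scored visually after 15 days: ++ >80%, + 50-80%, − <50%.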
Regarding `COc1cc(OC)nc(Oc2cccc3c(C)nn(Cc4ccc(Br)cc4F)c(=O)c23)n1`, the inhibition of growth at 150 g/ha is less than 50%.
Regarding `COc1cc(OC)nc(Oc2cccc3c(C)nn(Cc4c(F)cccc4F)c(=O)c23)n1`, the inhibition of growth at 150 g/ha was less than 50%.
Still for that read-out and setting: the value for `COc1cc(OC)nc(Oc2cccc3c(C)nn(Cc4ccc(F)cc4F)c(=O)c23)n1` was less than 50%; that for `COc1cc(OC)nc(Oc2cccc3c(C)nn(Cc4cccc(F)c4)c(=O)c23)n1` was less than 50%.

A further test concerns Setaria viridis. Kind of test: Herbicidal activity against Setaria viridis (green foxtail) assessed as growth inhibition at 150 g ai/ha applied as post-emergence treatment under green house conditions measured 15 days post compound treatment. Format: functional. Particulars: 360 h, read-out: GI. A digest of the protocol:
as §3
Regarding `COc1cc(OC)nc(Oc2cccc3c(C)nn(Cc4ccc(Br)cc4F)c(=O)c23)n1`, the inhibition of growth at 150 g/ha was less than 50%.
Regarding `COc1cc(OC)nc(Oc2cccc3c(C)nn(Cc4c(F)cccc4F)c(=O)c23)n1`, the inhibition of growth at 150 g/ha is less than 50%.
On the same count and under the same terms, in the case of `COc1cc(OC)nc(Oc2cccc3c(C)nn(Cc4ccc(F)cc4F)c(=O)c23)n1` it was 50%.
The same measure, in the same setting: the value for `COc1cc(OC)nc(Oc2cccc3c(C)nn(Cc4cccc(F)c4)c(=O)c23)n1` was less than 50%.

The test system of another test is Chenopodium album. Kind of test: Herbicidal activity against Chenopodium album assessed as growth inhibition at 150 g ai/ha applied as pre-emergence treatment 24 hr after weeds seeds sowing under green house conditions measured 15 days post compound treatment. Format: functional. Particulars: read-out: GI. Put shortly: as §2
Consider `COc1cc(OC)nc(Oc2cccc3c(C)nn(Cc4ccc(Br)cc4F)c(=O)c23)n1`, for which the inhibition of growth at 150 g/ha was less than 50%.
Regarding `COc1cc(OC)nc(Oc2cccc3c(C)nn(Cc4c(F)cccc4F)c(=O)c23)n1`, the inhibition of growth at 150 g/ha was less than 50%.
Same read-out and setting: the value for `COc1cc(OC)nc(Oc2cccc3c(C)nn(Cc4ccc(F)cc4F)c(=O)c23)n1` was less than 50%; that for `COc1cc(OC)nc(Oc2cccc3c(C)nn(Cc4cccc(F)c4)c(=O)c23)n1` was less than 50%.

Another test concerns Echinochloa crus-galli. The test is described as follows: Herbicidal activity against Echinochloa crus-galli (barnyard grass) assessed as growth inhibition at 150 g ai/ha applied as post-emergence treatment under green house conditions measured 15 days post compound treatment. The format is functional. The following applies: 360 h, read-out: GI. Put shortly: as §3
With `COc1cc(OC)nc(Oc2cccc3c(C)nn(Cc4ccc(Br)cc4F)c(=O)c23)n1`, the inhibition of growth at 150 g/ha is less than 50%.
Still for that read-out and setting: the value for `COc1cc(OC)nc(Oc2cccc3c(C)nn(Cc4c(F)cccc4F)c(=O)c23)n1` was less than 50%; that for `COc1cc(OC)nc(Oc2cccc3c(C)nn(Cc4ccc(F)cc4F)c(=O)c23)n1` was 50%; that for `COc1cc(OC)nc(Oc2cccc3c(C)nn(Cc4cccc(F)c4)c(=O)c23)n1` was less than 50%.

The subject of another test is Digitaria sanguinalis. The test is described as follows: Herbicidal activity against Digitaria sanguinalis (hairy crabgrass) assessed as growth inhibition at 150 g ai/ha applied as pre-emergence treatment 24 hr after weeds seeds sowing under green house conditions measured 15 days post compound treatment. The format is functional. Particulars: read-out: GI. Put shortly:
as §2
For `COc1cc(OC)nc(Oc2cccc3c(C)nn(Cc4ccc(Br)cc4F)c(=O)c23)n1`, the inhibition of growth at 150 g/ha was less than 50%.
Same read-out and setting: in the case of `COc1cc(OC)nc(Oc2cccc3c(C)nn(Cc4c(F)cccc4F)c(=O)c23)n1` it was less than 50%; in that of `COc1cc(OC)nc(Oc2cccc3c(C)nn(Cc4ccc(F)cc4F)c(=O)c23)n1`, less than 50%.
Consider `COc1cc(OC)nc(Oc2cccc3c(C)nn(Cc4cccc(F)c4)c(=O)c23)n1`, for which the inhibition of growth at 150 g/ha is less than 50%.
